Experimental data: ChEMBL document CHEMBL2346654, “Discovery of biological evaluation of pyrazole/imidazole amides as mGlu5 receptor negative allosteric modulators” (Bioorg Med Chem Lett, 2013)
Blank lines part the entries; values can stand above or below the compound they belong to. Calls of active or inactive are those of the source. The calls are words filed in the database; no cut-off is given here.

Columns and labels:
[1] = Half life in mouse liver microsomes; conditions: liver microsomes
[2] = Oral bioavailability in rat; assay type: ADME, organism-based; conditions: in vivo
Method in brief: (§1)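 Oral bioavailability (F) determined in mice and rats. Dosing vehicle 5% DMSO + 5% Cremophore.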

Mus musculus [3] = assay: Antidepressant activity in ICR mouse assessed as decrease in immobility time at 10 mg/kg, po administered 1 hr before test measured for 4 mins following training for 2 mins by forced swimming test; assay type: functional; parameters: scale not given: the % may be the effect or the level left
Method in brief: (§2)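 Mouse forced swim test: ICR mice dosed orally 1 h before testing; 2 min training, then immobility duration recorded over 4 min. Activity expressed as % decrease in immobility duration. Mean ± SEM, n = 8; Dunnett's multiple comparisons after one-way ANOVA (p < 0.05).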

[4] = Oral bioavailability in mouse; assay type: ADME, organism-based; conditions: in vivo; method in brief: as §1
[5] = molecular target: Metabotropic glutamate receptor 5 (Homo sapiens, UniProt P41594); assay: Negative allosteric modulation of human mGluR5 expressed in HEK293 cells assessed as calcium mobilization by FLIPR assay; assay type: functional, cell-based
Sequence of Metabotropic glutamate receptor 5 (P41594 whole entry): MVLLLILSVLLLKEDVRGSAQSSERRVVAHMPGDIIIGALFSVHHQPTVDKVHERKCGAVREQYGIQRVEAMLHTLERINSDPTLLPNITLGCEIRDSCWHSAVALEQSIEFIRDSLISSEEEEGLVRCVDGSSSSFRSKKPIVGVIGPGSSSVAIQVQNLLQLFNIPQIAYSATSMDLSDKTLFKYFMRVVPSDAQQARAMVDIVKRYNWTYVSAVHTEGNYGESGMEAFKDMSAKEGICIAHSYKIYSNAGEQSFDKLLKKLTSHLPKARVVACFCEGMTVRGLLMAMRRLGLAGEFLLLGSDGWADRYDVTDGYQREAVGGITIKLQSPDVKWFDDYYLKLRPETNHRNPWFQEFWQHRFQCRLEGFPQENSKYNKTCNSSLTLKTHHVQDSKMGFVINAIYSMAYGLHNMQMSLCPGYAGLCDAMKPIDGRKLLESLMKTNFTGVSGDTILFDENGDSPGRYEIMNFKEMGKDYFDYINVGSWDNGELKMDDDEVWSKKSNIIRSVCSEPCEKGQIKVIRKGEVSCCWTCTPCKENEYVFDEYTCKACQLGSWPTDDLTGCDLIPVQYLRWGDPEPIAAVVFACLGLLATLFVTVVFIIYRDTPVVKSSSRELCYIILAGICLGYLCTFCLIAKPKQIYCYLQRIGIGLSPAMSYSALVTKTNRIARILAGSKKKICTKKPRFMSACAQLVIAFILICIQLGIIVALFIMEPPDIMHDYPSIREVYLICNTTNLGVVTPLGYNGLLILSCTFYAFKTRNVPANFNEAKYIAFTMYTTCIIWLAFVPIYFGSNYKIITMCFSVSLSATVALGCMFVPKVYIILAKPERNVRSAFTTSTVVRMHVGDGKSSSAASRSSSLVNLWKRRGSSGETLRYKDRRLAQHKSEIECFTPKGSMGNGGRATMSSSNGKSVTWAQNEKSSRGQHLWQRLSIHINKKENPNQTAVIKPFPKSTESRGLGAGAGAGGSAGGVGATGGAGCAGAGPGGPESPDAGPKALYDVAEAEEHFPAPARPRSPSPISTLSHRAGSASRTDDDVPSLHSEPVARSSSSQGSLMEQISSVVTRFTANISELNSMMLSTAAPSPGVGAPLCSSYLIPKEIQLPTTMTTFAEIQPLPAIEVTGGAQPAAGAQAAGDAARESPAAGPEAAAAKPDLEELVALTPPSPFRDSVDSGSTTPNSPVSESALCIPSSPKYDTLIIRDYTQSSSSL

[6] = Half life in human liver microsomes; conditions: liver microsomes
Mus musculus [7] = assay: Toxicity in ICR mouse assessed as induction of locomotor activity at 1 to 30 mg/kg, ip; assay type: organism-based; parameters: dose 1-30 mg/kg, route intraperitoneal; conditions: in vivo
Method in brief: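 Locomotor activity tests in mice, run to separate antidepressant effect from hyperactivity. Compound given intraperitoneally over a dose range of 1 mg/kg to 30 mg/kg.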

[8] = Half life in rat liver microsomes; conditions: liver microsomes
Rattus norvegicus = assay: Antidepressant activity in rat assessed as decrease in immobility time at 10 mg/kg, ip by forced swimming test; assay type: functional; parameters: scale not given: the % may be the effect or the level left; conditions: route intraperitoneal
Method in brief: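 Rat forced swim test with intraperitoneal dosing at 10 mg/kg. Read-out is % decrease in immobility duration. Dosing vehicle 5% DMSO + 5% Cremophore.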

Mus musculus [9] = assay: Antidepressant activity in ip dosed ICR mouse assessed as decrease in immobility time administered 1 hr before test measured for 4 mins following training for 2 mins by forced swimming test
[10] = molecular target: Histamine H1 receptor (Homo sapiens) (UniProt P35367); assay: Inhibition of histamine H1 receptor (unknown origin) at 10 uM
Sequence of Histamine H1 receptor (Homo sapiens) (P35367 whole entry): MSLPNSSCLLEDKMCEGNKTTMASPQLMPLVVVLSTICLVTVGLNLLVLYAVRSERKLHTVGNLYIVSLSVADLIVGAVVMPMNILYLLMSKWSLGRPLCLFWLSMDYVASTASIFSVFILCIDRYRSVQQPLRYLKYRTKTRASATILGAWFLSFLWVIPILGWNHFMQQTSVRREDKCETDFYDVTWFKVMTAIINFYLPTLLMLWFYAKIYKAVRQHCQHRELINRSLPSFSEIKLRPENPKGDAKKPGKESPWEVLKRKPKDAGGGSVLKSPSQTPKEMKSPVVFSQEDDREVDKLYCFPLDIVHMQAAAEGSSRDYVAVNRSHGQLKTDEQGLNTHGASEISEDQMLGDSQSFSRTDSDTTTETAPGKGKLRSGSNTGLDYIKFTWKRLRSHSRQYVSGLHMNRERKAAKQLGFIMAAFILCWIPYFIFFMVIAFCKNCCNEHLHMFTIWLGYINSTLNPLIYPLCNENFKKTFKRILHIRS

Mus musculus [11] = assay: Antidepressant activity in ICR mouse assessed as decrease in immobility time at 50 mg/kg, po administered 1 hr before test measured for 4 mins following training for 2 mins by forced swimming test; assay type: functional; parameters: scale not given: the % may be the effect or the level left; method in brief: as §2
[12] = molecular target: Alpha-1D adrenergic receptor (Homo sapiens) (UniProt P25100); assay: Inhibition of adrenergic alpha1D receptor (unknown origin) at 10 uM
Sequence of Alpha-1D adrenergic receptor (Homo sapiens) (P25100 whole entry): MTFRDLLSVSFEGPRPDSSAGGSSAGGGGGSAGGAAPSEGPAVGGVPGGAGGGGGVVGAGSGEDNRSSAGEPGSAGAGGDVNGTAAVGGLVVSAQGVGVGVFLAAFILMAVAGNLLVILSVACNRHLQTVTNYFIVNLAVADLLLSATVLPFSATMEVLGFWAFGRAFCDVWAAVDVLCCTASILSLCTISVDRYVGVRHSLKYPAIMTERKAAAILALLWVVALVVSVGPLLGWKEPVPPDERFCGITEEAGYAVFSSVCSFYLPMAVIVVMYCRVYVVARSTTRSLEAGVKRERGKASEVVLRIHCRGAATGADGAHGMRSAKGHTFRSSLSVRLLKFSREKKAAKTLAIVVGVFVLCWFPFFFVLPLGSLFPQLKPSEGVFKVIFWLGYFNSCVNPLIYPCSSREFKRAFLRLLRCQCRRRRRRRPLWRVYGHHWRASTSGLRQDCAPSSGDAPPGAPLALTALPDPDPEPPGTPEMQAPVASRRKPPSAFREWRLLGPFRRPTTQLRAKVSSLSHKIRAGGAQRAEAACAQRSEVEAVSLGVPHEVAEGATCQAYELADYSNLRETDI

[13] = molecular target: Sodium-dependent serotonin transporter (Homo sapiens) (UniProt P31645); assay: Inhibition of SERT (unknown origin) at 10 uM
Sequence of Sodium-dependent serotonin transporter (Homo sapiens) (P31645 whole entry, looked up): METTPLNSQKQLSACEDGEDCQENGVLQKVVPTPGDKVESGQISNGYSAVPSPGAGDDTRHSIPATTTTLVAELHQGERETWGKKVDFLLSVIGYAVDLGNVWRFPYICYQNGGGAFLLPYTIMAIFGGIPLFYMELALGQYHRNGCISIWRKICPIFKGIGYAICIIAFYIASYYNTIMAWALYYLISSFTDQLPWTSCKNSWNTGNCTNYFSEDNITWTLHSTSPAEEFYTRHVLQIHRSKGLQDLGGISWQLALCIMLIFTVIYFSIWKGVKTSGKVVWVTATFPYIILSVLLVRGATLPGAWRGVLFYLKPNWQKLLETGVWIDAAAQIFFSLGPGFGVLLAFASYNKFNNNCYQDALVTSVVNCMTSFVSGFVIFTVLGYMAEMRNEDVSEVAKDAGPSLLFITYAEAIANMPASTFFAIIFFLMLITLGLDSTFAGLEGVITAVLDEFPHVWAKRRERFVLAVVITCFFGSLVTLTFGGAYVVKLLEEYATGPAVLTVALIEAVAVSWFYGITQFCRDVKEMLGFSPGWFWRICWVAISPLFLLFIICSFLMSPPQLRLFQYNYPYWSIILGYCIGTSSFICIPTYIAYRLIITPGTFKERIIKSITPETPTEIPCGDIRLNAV

[14] = molecular target: Amine oxidase [flavin-containing] B (Homo sapiens, UniProt P27338); assay: Inhibition of MAO-B (unknown origin) at 10 uM
Sequence of Amine oxidase [flavin-containing] B (P27338 whole entry): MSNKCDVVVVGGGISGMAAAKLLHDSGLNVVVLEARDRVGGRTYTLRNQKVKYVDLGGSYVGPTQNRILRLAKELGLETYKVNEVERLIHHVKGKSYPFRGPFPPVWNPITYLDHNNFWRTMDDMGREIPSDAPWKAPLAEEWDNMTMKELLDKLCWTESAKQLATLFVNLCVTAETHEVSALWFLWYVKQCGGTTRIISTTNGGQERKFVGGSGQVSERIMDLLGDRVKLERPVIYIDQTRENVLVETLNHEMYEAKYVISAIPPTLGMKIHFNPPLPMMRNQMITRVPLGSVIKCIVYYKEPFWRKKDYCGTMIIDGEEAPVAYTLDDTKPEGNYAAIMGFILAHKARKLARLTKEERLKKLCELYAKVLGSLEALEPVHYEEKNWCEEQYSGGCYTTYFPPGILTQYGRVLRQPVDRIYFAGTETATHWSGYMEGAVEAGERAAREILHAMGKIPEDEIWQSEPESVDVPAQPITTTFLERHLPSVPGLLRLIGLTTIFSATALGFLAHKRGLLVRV

[15] = molecular target: Sodium-dependent noradrenaline transporter (Homo sapiens) (UniProt P23975); assay: Inhibition of NET (unknown origin) at 10 uM
[16] = molecular target: Amine oxidase [flavin-containing] A (Homo sapiens, UniProt P21397); assay: Inhibition of MAO-A (unknown origin) at 10 uM
Sequence of Amine oxidase [flavin-containing] A (P21397 whole entry): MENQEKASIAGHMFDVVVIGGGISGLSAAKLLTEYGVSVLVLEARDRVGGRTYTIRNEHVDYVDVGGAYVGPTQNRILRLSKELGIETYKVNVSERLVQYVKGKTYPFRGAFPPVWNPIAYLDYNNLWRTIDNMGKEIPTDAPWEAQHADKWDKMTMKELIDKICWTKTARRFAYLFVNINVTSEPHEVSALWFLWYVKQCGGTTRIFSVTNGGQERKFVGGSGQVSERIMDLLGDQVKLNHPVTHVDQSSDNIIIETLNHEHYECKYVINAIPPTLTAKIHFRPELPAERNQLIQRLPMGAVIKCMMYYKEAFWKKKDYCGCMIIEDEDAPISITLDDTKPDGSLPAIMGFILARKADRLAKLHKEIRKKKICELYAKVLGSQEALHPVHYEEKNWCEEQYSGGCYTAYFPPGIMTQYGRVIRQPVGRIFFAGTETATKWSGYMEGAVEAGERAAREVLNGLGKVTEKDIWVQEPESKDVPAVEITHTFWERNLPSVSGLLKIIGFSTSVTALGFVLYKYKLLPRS

[17] = molecular target: Muscarinic acetylcholine receptor M1 (Homo sapiens) (UniProt P11229); assay: Inhibition of muscarinic M1 receptor (unknown origin) at 10 uM
Sequence of Muscarinic acetylcholine receptor M1 (Homo sapiens) (P11229 whole entry): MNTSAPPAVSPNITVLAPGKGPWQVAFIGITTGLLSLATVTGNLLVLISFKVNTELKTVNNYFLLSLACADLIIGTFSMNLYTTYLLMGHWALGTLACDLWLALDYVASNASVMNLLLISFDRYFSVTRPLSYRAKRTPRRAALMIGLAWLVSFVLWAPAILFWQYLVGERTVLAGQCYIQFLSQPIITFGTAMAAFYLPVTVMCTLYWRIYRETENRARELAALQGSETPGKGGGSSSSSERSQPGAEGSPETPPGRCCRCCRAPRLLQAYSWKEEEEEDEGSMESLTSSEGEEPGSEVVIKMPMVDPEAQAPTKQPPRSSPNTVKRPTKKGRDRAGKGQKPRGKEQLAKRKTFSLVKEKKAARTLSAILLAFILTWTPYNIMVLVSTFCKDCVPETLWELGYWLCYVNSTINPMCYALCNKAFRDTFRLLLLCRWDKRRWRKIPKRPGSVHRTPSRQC

[18] = molecular target: Muscarinic acetylcholine receptor M2 (Homo sapiens) (UniProt P08172); assay: Inhibition of muscarinic M2 receptor (unknown origin) at 10 uM
[19] = molecular target: 5-hydroxytryptamine receptor 2C (Homo sapiens) (UniProt P28335); assay: Inhibition of 5-HT2C receptor (unknown origin) at 10 uM
Sequence of 5-hydroxytryptamine receptor 2C (Homo sapiens) (P28335 whole entry): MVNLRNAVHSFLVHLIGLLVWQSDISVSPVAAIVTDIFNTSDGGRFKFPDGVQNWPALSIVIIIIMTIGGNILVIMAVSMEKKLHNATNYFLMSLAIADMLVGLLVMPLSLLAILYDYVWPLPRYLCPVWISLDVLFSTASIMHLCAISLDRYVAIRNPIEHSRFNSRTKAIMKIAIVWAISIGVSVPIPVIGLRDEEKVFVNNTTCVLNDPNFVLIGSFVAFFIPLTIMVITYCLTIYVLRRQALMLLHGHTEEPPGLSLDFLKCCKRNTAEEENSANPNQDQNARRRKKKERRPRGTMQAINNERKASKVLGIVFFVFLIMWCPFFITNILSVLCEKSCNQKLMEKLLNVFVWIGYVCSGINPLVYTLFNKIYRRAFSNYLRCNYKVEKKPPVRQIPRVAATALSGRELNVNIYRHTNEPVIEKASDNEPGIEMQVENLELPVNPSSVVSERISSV

[20] = molecular target: Sodium-dependent dopamine transporter (Homo sapiens) (UniProt Q01959); assay: Inhibition of DAT (unknown origin) at 10 uM
[21] = Half life in rat plasma; assay type: ADME, cell-free
[22] = molecular target: Adenosine receptor A2a (Homo sapiens) (UniProt P29274); assay: Inhibition of adenosine A2A receptor (unknown origin) at 10 uM

half-life [1]: 36 min | bioavailability [2]: < 2% | bioavailability [4]: 31% | IC50 [5]: 1.1 nM | half-life [6]: 82 min | half-life [8]: 56 min
Structure (SMILES): Cc1cccc(NC(=O)c2nn(C)c(-c3ccc(F)cc3)c2C)n1
Activity (Mus musculus [3]): 61.1% | Activity (Mus musculus [7]): Non-toxic | Activity (Rattus norvegicus): 10.9% | ED50 (Mus musculus [9]): 1.1 mg/kg

inhibition [10]: inactive | half-life [1]: 18 min | inhibition [12]: inactive | inhibition [13]: inactive | inhibition (INH) [14]: Not Active | inhibition [15]: 63% | inhibition (INH) [16]: Not Active | inhibition [17]: inactive | IC50 [5]: 4.4 nM | inhibition [18]: inactive | half-life [6]: 66 min | half-life [8]: 24 min | inhibition [19]: 66% | inhibition [20]: 60% | half-life [21]: > 180 min | inhibition [22]: inactive
Structure (SMILES): Cc1cccc(NC(=O)c2nn(C)c(-c3ccccc3)c2C)n1
Activity (Mus musculus [11]): 53.3%
